According to ChEMBL document CHEMBL2034930, “Alkylidene branched lupane derivatives: synthesis and antitumor activity” (Eur J Med Chem, 2012):
The source made the active and inactive calls. No cut-off for these calls is given here.

Tests used:
[1] = Solubility of the compound in water; assay type: physicochemical; conditions: buffer
A549 [2] = experiment: Cytotoxicity against human A549 cells after 96 hrs by SRB assay; assay type: functional, cell-based
Procedure, shortened: (§1)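 Cells exposed to test compounds for 96 h, then viable cells measured by sulforhodamine B staining as a percentage of untreated controls. IC50 read from dose-response curves, averaged over at least three independent experiments. Compounds tested free and also encapsulated in soybean-lecithin liposomes extruded through a 100 nm polycarbonate membrane (hydrodynamic diameter 70-120 nm, Z-average 105 nm, encapsulation >96% by HPLC).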

SW-1736 = experiment: Cytotoxicity against human SW1736 cells after 96 hrs by SRB assay; assay type: functional, cell-based; procedure, shortened: as §1
8505C = experiment: Cytotoxicity against human 8505C cells after 96 hrs by SRB assay; assay type: functional, cell-based; procedure, shortened: as §1
SW480 [3] = experiment: Cytotoxicity against human SW480 cells after 96 hrs by SRB assay; assay type: functional, cell-based; procedure, shortened: as §1
DLD-1 = experiment: Cytotoxicity against human DLD1 cells after 96 hrs by SRB assay; assay type: functional, cell-based; procedure, shortened: as §1
[4] = Cytotoxicity against human 518A2 cells after 96 hrs by SRB assay; assay type: functional, cell-based; procedure, shortened: as §1
FaDu = experiment: Cytotoxicity against human FADU cells after 96 hrs by SRB assay; assay type: functional, cell-based; procedure, shortened: as §1
NIH3T3 = experiment: Cytotoxicity against mouse NIH/3T3 cells after 96 hrs by SRB assay; assay type: cell-based; conditions: NIH3T3, 96 h; procedure, shortened: as §1
A2780 = experiment: Cytotoxicity against human A2780 cells after 96 hrs by SRB assay; assay type: functional, cell-based; procedure, shortened: as §1
HCT-8 = experiment: Cytotoxicity against human HCT8 cells after 96 hrs by SRB assay; assay type: functional, cell-based; procedure, shortened: as §1
A-431 = experiment: Cytotoxicity against human A431 cells after 96 hrs by SRB assay; assay type: functional, cell-based; procedure, shortened: as §1
HCT-116 = experiment: Cytotoxicity against human HCT116 cells after 96 hrs by SRB assay; assay type: functional, cell-based; procedure, shortened: as §1
HT-29 = experiment: Cytotoxicity against human HT-29 cells after 96 hrs by SRB assay; assay type: functional, cell-based; procedure, shortened: as §1
[5] = Cytotoxicity against human Lipo cells after 96 hrs by SRB assay; assay type: functional, cell-based; procedure, shortened: as §1
[6] = Cytotoxicity against human A253 cells after 96 hrs by SRB assay; assay type: functional, cell-based; procedure, shortened: as §1
MCF7 = experiment: Cytotoxicity against human MCF7 cells after 96 hrs by SRB assay; assay type: functional, cell-based; procedure, shortened: as §1
SW480 [7] = experiment: Induction of apoptosis in human SW480 cells assessed as DNA laddering at 6 uM after 24 hrs; assay type: functional, cell-based
A549 [8] = experiment: Induction of apoptosis in human A549 cells at 0.8 uM by acridine orange/ethidium bromide staining; assay type: functional, cell-based
SW480 [9] = experiment: Induction of apoptosis in human SW480 cells assessed as DNA laddering at IC90 concentration after 24 hrs
[10] = Chemical stability of the compound; assay type: physicochemical
[11] = Homo sapiens, A549, 96 h, read-out: IC50
[12] = Homo sapiens, SW-1736, 96 h, read-out: IC50
[13] = Homo sapiens, 8505C, 96 h, read-out: IC50
[14] = Homo sapiens, SW480, 96 h, read-out: IC50
[15] = Homo sapiens, DLD-1, 96 h, read-out: IC50
[16] = Homo sapiens, 518A2, 96 h, read-out: IC50
[17] = Homo sapiens, FaDu, 96 h, read-out: IC50
[18] = Homo sapiens, A2780, 96 h, read-out: IC50
[19] = Homo sapiens, HCT-8, 96 h, read-out: IC50
[20] = Homo sapiens, A-431, 96 h, read-out: IC50
[21] = Homo sapiens, HCT-116, 96 h, read-out: IC50
[22] = Homo sapiens, HT-29, 96 h, read-out: IC50
[23] = Homo sapiens, Lipo, 96 h, read-out: IC50
[24] = Homo sapiens, A253, 96 h, read-out: IC50
[25] = Homo sapiens, MCF7, 96 h, read-out: IC50

Compound | solubility [1] | IC50 (A549 [2]; [11]) | IC50 (SW-1736; [12]) | IC50 (8505C; [13]) | IC50 (SW480 [3]; [14]) | IC50 (DLD-1; [15]) | IC50 [4, 16] | IC50 (FaDu; [17]) | IC50 (NIH3T3) | IC50 (A2780; [18]) | IC50 (HCT-8; [19]) | IC50 (A-431; [20]) | IC50 (HCT-116; [21]) | IC50 (HT-29; [22]) | IC50 [5, 23] | IC50 [6, 24] | IC50 (MCF7; [25]) | also measured
C=C(C)[C@@H]1CC[C@]2(C=O)CC[C@]3(C)[C@H](CC[C@@H]4[C@@]5(C)CCC(=O)C(C)(C)[C@@H]5CC[C@]43C)[C@@H]12 [BETULONAL] | Insoluble |  |  |  |  |  |  |  |  |  |  |  |  |  |  |  |  | 
C=C1C[C@]2(C)[C@H]3CC[C@@H]4[C@H]5[C@H](C(=C)C)CC[C@]5(C=O)CC[C@@]4(C)[C@]3(C)CC[C@H]2C(C)(C)C1=O | Insoluble | 1800 nM | 2100 nM | 1300 nM | 2700 nM | 3700 nM | 3800 nM | 5100 nM | 4700 nM | 1300 nM | 7100 nM | 3000 nM | 3200 nM | 7100 nM | 2700 nM | 1000 nM | 2100 nM | 
C=C1C[C@]2(C)[C@H]3CC[C@@H]4[C@H]5[C@H](C(=C)C)CC[C@]5(C(=O)OC)CC[C@@]4(C)[C@]3(C)CC[C@H]2C(C)(C)C1=O | Insoluble | 5100 nM | 4900 nM | 5000 nM | 4500 nM | 6400 nM | 4200 nM | 7700 nM | 4900 nM | 5100 nM | 9000 nM | 4900 nM | 4500 nM | 5900 nM | 4600 nM | 4000 nM | 4400 nM | Activity (SW480 [7]): Active; Activity (A549 [8]): Active
C=C(C)[C@@H]1CC[C@]2(C(=O)OC)CC[C@]3(C)[C@H](CC[C@@H]4[C@@]5(C)CCC(=O)C(C)(C)[C@@H]5CC[C@]43C)[C@@H]12 [METHYL BETULONATE] | Insoluble |  |  |  |  |  |  |  |  |  |  |  |  |  |  |  |  | 
C=C(C)[C@@H]1CC[C@]2(C(=O)O)CC[C@]3(C)[C@H](CC[C@@H]4[C@@]5(C)CCC(=O)C(C)(C)[C@@H]5CC[C@]43C)[C@@H]12 [BETUNOLIC ACID] | Insoluble |  |  |  |  |  |  |  |  |  |  |  |  |  |  |  |  | 
C=C(C)[C@@H]1CC[C@]2(C(=O)OC)CC[C@]3(C)[C@H](CC[C@@H]4[C@@]5(C)C[C@@H](CSCCO)C(=O)C(C)(C)[C@@H]5CC[C@]43C)[C@@H]12 | Insoluble | 2100 nM | 2100 nM | 2300 nM | 1500 nM | 2500 nM | 1500 nM | 2500 nM | 2100 nM | 1600 nM | 2500 nM | 1700 nM | 1900 nM | 1400 nM | 1800 nM | 1500 nM | 1500 nM | Activity (SW480 [7]): Active; Activity (A549 [8]): Active
C=C(C)[C@@H]1CC[C@]2(C(=O)OC)CC[C@]3(C)[C@H](CC[C@@H]4[C@@]5(C)C[C@@H](CC[N+](=O)[O-])C(=O)C(C)(C)[C@@H]5CC[C@]43C)[C@@H]12 | Insoluble |  |  |  |  |  |  |  |  |  |  |  |  |  |  |  |  | 
C=C(C)[C@@H]1CC[C@]2(CO)CC[C@]3(C)[C@H](CC[C@@H]4[C@@]5(C)CC[C@H](O)C(C)(C)[C@@H]5CC[C@]43C)[C@@H]12 [BETULIN] | Insoluble |  |  |  |  |  |  |  |  |  |  |  |  |  |  |  |  | 
C=C1C[C@]2(C)[C@H]3CC[C@@H]4[C@H]5[C@H](C(=C)C)CC[C@]5(C(=O)N5CCSCC5)CC[C@@]4(C)[C@]3(C)CC[C@H]2C(C)(C)C1=O | Insoluble | 1500 nM | 1500 nM | 1500 nM | 1500 nM | 1500 nM | 1500 nM | 1600 nM | 1900 nM | 1000 nM | 1500 nM | 1400 nM | 1300 nM | 1600 nM | 1500 nM | 1400 nM | 1400 nM | 
C=C(C)[C@@H]1CC[C@]2(C(=O)OC)CC[C@]3(C)[C@H](CC[C@@H]4[C@@]5(C)C[C@@H](CS(=O)(=O)CCO)C(=O)C(C)(C)[C@@H]5CC[C@]43C)[C@@H]12 | Insoluble | 3300 nM | 3300 nM | 3400 nM | 2600 nM | 4400 nM | 2600 nM | 3800 nM | 3200 nM | 2600 nM | 4000 nM | 2800 nM | 2800 nM | 2500 nM | 2700 nM | 2500 nM | 2600 nM | 
C=C(C)[C@@H]1CC[C@]2(C(=O)OC)CC[C@]3(C)[C@H](CC[C@@H]4[C@@]5(C)C[C@@]6(CCN=N6)C(=O)C(C)(C)[C@@H]5CC[C@]43C)[C@@H]12 | Insoluble |  |  |  |  |  |  |  |  |  |  |  |  |  |  |  |  | IC50 (A549 [2]; a549): > 30000 nM; IC50 (SW-1736; sw-1736): > 30 µmol; IC50 (8505C; 8505c): > 30000 nM; IC50 (SW480 [3]; sw480): > 30 µmol; IC50 (DLD-1; dld-1): > 30000 nM; IC50 ([4]; 518a2): > 30000 nM; IC50 (FaDu; fadu): > 30000 nM; IC50 (A2780; a2780): > 30000 nM; IC50 (HCT-8; hct-8): > 30 µmol; IC50 (A-431; a-431): > 30000 nM; IC50 (HCT-116; hct-116): > 30 µmol; IC50 (HT-29; ht-29): > 30 µmol; IC50 ([5]; lipo): > 30 µmol; IC50 ([6]; a253): > 30000 nM; IC50 (MCF7; mcf7): > 30 µmol
C=C1C[C@]2(C)[C@H]3CC[C@@H]4[C@H]5[C@H](C(=C)C)CC[C@]5(C(=O)O)CC[C@@]4(C)[C@]3(C)CC[C@H]2C(C)(C)C1=O | Insoluble | 600 nM | 400 nM | 600 nM | 400 nM | 400 nM | 500 nM | 500 nM | 800 nM | 600 nM | 200 nM | 200 nM | 200 nM | 400 nM | 600 nM | 400 nM | 300 nM | Activity (A549 [8]): Active; Activity (SW480 [9]): Active
C=C/C=C1/C[C@]2(C)[C@H]3CC[C@@H]4[C@H]5[C@H](C(=C)C)CC[C@]5(C(=O)OC)CC[C@@]4(C)[C@]3(C)CC[C@H]2C(C)(C)C1=O | Insoluble | 13000 nM | 15000 nM | 11300 nM | 10500 nM | 14200 nM | 11500 nM | 17000 nM | 13100 nM | 11200 nM | 14000 nM | 13000 nM | 14600 nM | 10900 nM | 11600 nM | 10400 nM | 11200 nM | 
C=C(C)[C@@H]1CC[C@]2(C(=O)OC)CC[C@]3(C)[C@H](CC[C@@H]4[C@@]5(C)C[C@@H](CN(C)C)C(=O)C(C)(C)[C@@H]5CC[C@]43C)[C@@H]12 | Insoluble |  |  |  |  |  |  |  |  |  |  |  |  |  |  |  |  | Stability [10]: Unstable
C=C(C)[C@@H]1CC[C@]2(C(=O)OC)CC[C@]3(C)[C@H](CC[C@@H]4[C@@]5(C)C/C(=C\C)C(=O)C(C)(C)[C@@H]5CC[C@]43C)[C@@H]12 | Insoluble | > 30000 nM | 21900 nM | 26400 nM | 16000 nM | > 30000 nM | > 30000 nM | 22400 nM | 29100 nM | 16100 nM | 17200 nM | 26400 nM | 24000 nM | > 30000 nM | 27800 nM | 21600 nM | 27200 nM | 
